Test results as given in ChEMBL document CHEMBL3046951, “Volatile constituents from the leaves of Callicarpa japonica Thunb. and their antibacterial activities” (2004).

What was measured:
Type in all cases: functional
Bacillus cereus [1] = assay: Antimicrobial activity against Bacillus cereus ATCC 11778 assessed as growth inhibition rate at 107.52 mg/l after 72 hr by spectrophotometry; details: ATCC 11778, 72 h, read-out: GI
In short: (§1)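 Pure volatile compounds (purity >95%; one at 90%) were tested against B. cereus ATCC 11778. The strain was grown at 30 °C in nutrient broth for 24 h, then subcultured for 18 h. Optical density was read in a Bioscreen C every 24 h for 72 h, with 10% Tween 80 as the control.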

Vibrio parahaemolyticus [2] = assay: Antimicrobial activity against Vibrio parahaemolyticus ATCC 33844 assessed as growth inhibition rate at 215.04 mg/l after 72 hr by spectrophotometry; details: ATCC 33844, 72 h, read-out: GI
Staphylococcus aureus [3] = assay: Antimicrobial activity against Staphylococcus aureus ATCC 25923 assessed as growth inhibition rate at 61.12 mg/l after 72 hr by spectrophotometry; details: ATCC 25923, 72 h, read-out: GI
Escherichia coli = assay: Antimicrobial activity against Escherichia coli O157:H7 ATCC 43894 assessed as growth inhibition rate at 215.04 mg/l after 72 hr by spectrophotometry; details: O157:H7 ATCC 43894, 72 h, read-out: GI
Bacillus cereus [4] = assay: Antimicrobial activity against Bacillus cereus ATCC 11778 assessed as growth inhibition rate at 43 mg/l after 72 hr by spectrophotometry; details: ATCC 11778, 72 h, read-out: GI; in short: as §1
Vibrio parahaemolyticus [5] = assay: Antimicrobial activity against Vibrio parahaemolyticus ATCC 33844 assessed as growth inhibition rate at 247 mg/l after 72 hr by spectrophotometry; details: ATCC 33844, 72 h, read-out: GI
Vibrio parahaemolyticus [6] = assay: Antimicrobial activity against Vibrio parahaemolyticus ATCC 33844 assessed as growth inhibition rate at 107.52 mg/l after 72 hr by spectrophotometry; details: ATCC 33844, 72 h, read-out: GI
Listeria monocytogenes [7] = assay: Antimicrobial activity against Listeria monocytogenes ATCC 19111 assessed as growth inhibition rate at 6.12 mg/l after 72 hr by spectrophotometry; details: ATCC 19111, 72 h, read-out: GI
In short: (§2)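 L. monocytogenes was grown at 30 °C in tryptic soy broth, subcultured for 18 h, and exposed to pure volatile compounds (>95% purity). Growth was followed by Bioscreen C optical density every 24 h for 72 h against a 10% Tween 80 control.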

Listeria monocytogenes [8] = assay: Antimicrobial activity against Listeria monocytogenes ATCC 19111 assessed as growth inhibition rate at 247 mg/l after 72 hr by spectrophotometry; details: ATCC 19111, 72 h, read-out: GI; in short: as §2
Listeria monocytogenes [9] = assay: Antimicrobial activity against Listeria monocytogenes ATCC 19111 assessed as growth inhibition rate at 43 mg/l after 72 hr by spectrophotometry; details: ATCC 19111, 72 h, read-out: GI; in short: as §2
Staphylococcus aureus [10] = assay: Antimicrobial activity against Staphylococcus aureus ATCC 25923 assessed as growth inhibition rate at 215.04 mg/l after 72 hr by spectrophotometry; details: ATCC 25923, 72 h, read-out: GI
Listeria monocytogenes [11] = assay: Antimicrobial activity against Listeria monocytogenes ATCC 19111 assessed as growth inhibition rate at 21.52 mg/l after 72 hr by spectrophotometry; details: ATCC 19111, 72 h, read-out: GI; in short: as §2

CCC/C=C/C=O
inhibition of growth at 107.52 µg/mL (Bacillus cereus [1]): 100%
inhibition of growth at 215.04 µg/mL (Vibrio parahaemolyticus [2]): 99.8%
inhibition of growth at 61.12 µg/mL (Staphylococcus aureus [3]): 72.6%
inhibition of growth at 215.04 µg/mL (Escherichia coli): 97.3%
inhibition of growth at 43 µg/mL (Bacillus cereus [4]): 91.8%
inhibition of growth at 247 µg/mL (Vibrio parahaemolyticus [5]): 100%
inhibition of growth at 107.52 µg/mL (Vibrio parahaemolyticus [6]): 99.8%
inhibition of growth at 6.12 µg/mL (Listeria monocytogenes [7]): 31%
inhibition of growth at 247 µg/mL (Listeria monocytogenes [8]): 99.7%
inhibition of growth at 43 µg/mL (Listeria monocytogenes [9]): 45.3%
inhibition of growth at 215.04 µg/mL (Staphylococcus aureus [10]): 100%
inhibition of growth at 21.52 µg/mL (Listeria monocytogenes [11]): 32%
